Here are results for nine compounds from ChEMBL document CHEMBL1130433, “Effects of log P and phenyl ring conformation on the binding of 5-phenylhydantoins to the voltage-dependent sodium channel” (J Med Chem, 1997).

This assay deals with Sodium channel alpha subunits; brain (Types I, II, III) (Rattus norvegicus, UniProt P04775+P04774+P08104). Kind of assay: Inhibition of [3H]BTX-B binding to Neuronal voltage-dependent sodium channel of rat cerebral cortex synaptoneurosomes. The assay is classed as tissue-based. In a few lines:
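Ice-cold buffer dilution, GF/C filtration, scintillation counting. Nonspecific binding measured with 300 μM veratridine. Triplicates with a 40 μM DPH control tube. IC50 by Probit analysis, excluding points below 10% or above 90% inhibition.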
The term IC50 denotes the concentration needed to halve the response being measured. A higher IC50 goes with weaker potency in that assay. `CCCCC1(c2ccccc2C)NC(=O)NC1=O` (centres undefined) registered an IC50 of 225 µM.
In the case of `O=C1NC(=O)C2(CCCCCc3ccccc32)N1` (centres undefined), the IC50 was determined as 251 µM.
Consider `O=C1NC(=O)C2(CCc3ccccc32)N1` (centres undefined), for which the IC50 was determined as 2112 µM.
The same measure for `CC12C(=O)NC(=O)N1CCc1ccccc12` (centres undefined): 250 µM.
As for `CCN1C(=O)NC(=O)[C@@]1(C)c1ccccc1`, the IC50 was determined as 720 µM.
The same measure for `O=C1NC(=O)C2(CCCc3ccccc32)N1` (centres undefined): 851 µM; for `O=C1NC(=O)C2(CCCCc3ccccc32)N1` (centres undefined): 251 µM; for `CCCCC1(c2ccc(C)cc2)NC(=O)NC1=O` (centres undefined): 95 µM.
As for `CCCCC1(c2cccc(C)c2)NC(=O)NC1=O` (centres undefined), the IC50 was determined as 58 µM.
